Assay [1] can be described thus: Her2 expression decrease, cell viability multiplex – SKBR3 breast tumor cells, AlphaScreen, ATP viability, primary screen (AID 461;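 active = Her2 level under about 52% in both replicate screens, with viability over 70% of control, limit read from the data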;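 for Her2 level: lower value means less Her2 protein in the cells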;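 for viability: percent of carrier control wells set as 100% viability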). The following applies: SKBR3 Her2 protein level, 18-24 h, measured here: SKBR3 viability, ATP luminescence, at 10 µM.
For assay [2], the target named is Receptor tyrosine-protein kinase erbB-2 (Homo sapiens) (UniProt P04626). Described as above. As to conditions: 18-24 h, at 10 µM, stronger effect = lower value.
Receptor tyrosine-protein kinase erbB-2 (Homo sapiens), sequence (P04626 whole entry, looked up): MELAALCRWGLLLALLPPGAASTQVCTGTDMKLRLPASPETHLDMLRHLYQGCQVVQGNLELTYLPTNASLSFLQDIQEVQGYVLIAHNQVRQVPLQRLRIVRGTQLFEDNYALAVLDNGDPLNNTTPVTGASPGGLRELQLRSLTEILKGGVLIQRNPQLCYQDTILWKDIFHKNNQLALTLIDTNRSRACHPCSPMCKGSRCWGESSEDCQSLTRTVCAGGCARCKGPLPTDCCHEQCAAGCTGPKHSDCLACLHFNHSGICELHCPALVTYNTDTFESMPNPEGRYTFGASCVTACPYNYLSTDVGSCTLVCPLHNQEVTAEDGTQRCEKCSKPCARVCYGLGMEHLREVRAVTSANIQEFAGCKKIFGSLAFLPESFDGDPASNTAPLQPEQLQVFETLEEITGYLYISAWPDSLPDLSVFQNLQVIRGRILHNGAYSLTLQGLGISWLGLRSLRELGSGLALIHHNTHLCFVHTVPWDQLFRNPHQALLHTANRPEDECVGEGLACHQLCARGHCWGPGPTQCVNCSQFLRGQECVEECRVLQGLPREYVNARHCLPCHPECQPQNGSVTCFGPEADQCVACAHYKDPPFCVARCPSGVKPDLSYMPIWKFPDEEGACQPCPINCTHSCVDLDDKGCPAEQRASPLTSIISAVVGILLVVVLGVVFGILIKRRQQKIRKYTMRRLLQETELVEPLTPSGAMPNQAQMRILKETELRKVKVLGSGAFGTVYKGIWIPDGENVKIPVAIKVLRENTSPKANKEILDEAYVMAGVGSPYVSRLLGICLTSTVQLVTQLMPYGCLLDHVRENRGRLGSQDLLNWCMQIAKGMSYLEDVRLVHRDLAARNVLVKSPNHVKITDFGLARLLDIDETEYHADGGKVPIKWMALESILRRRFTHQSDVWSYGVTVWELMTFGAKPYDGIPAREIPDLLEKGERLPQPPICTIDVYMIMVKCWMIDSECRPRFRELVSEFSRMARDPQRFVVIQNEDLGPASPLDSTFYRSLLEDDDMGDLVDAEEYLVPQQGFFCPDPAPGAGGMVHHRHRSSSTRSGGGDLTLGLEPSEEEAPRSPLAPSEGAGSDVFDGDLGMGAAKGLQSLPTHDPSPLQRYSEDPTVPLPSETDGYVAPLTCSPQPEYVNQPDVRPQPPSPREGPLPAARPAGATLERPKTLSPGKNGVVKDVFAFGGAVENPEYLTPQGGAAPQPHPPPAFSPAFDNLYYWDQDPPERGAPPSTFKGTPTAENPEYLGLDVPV
The nature of assay [3]: reduced viability of SK-BR-3 breast cancer cells – cell-based, 24 h, human, pilot screen (AID 572;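 active = viability at or below 10% of carrier control in both of two separate runs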;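 note: compound exposure lasted between 18 and 24 h rather than exactly 24 h; 100% = carrier-treated control wells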). As to conditions: SK-BR-3 viability, CellTiter-Glo luminescence, at 10 µM, stronger effect = lower value.
The nature of assay [4]: HUVEC growth inhibition – cell-based, human, primary screen (AID 575;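 active = viability at or below 30% in both replicate assays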;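 note: 100% = median of untreated cell wells with 0.1% DMSO on each plate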). As to conditions: HUVEC proliferation, CellTiter-Glo luminescence, 72 h; at 10 µM; stronger effect = lower value. In a few lines: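 Assay system: Primary human umbilical vein endothelial cells | Quantity: 1250 cells per well | Medium: Supplemented EBM, 2% fetal bovine serum | Detection: CellTiter-Glo luminescence measuring cellular ATP | Read-out: % viability vs DMSO wells | Plate: Collagen-coated 384-well format | Times: 72 h exposure, 37 °C, 5% CO2, 30 min RT equilibration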

The nature of assay [5]: H69AR cell proliferation blockers – human, duplicate replicates, primary screen (AID 580;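 active = viability at or under a set limit in both replicates, limit being median viability minus 3 SD, cut at about 48% in these data, passing the limit was not always enough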;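 note: 100% = mean luminescence of untreated wells and 0% = no signal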). The following applies: H69AR lung tumor cells viability, ATP luminescence, 72 h; at 10 µM; stronger effect = lower value.
Assay [6] can be described thus: MRP1 drug-resistance reversers in H69AR cells – cell-based, doxorubicin co-treatment, pilot screen (AID 601;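 active = viability loss from added drug above about 55%, and viability with drug at most 40%, in both replicates, limit read from the data, passing the limit was not always enough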). The following applies: CellTiter-Glo, 72 h, at 10 µM; for differential viability (reversal): stronger effect = higher value.
Assay [7] in a line: yeast transport mutant growth inhibition pilot in 384-well plates, post-Golgi transport modulator project (AID 636; in the data active = inhibition above about 31%). As to conditions: absorbance 615 nm, about 18 h, stronger effect = higher value.
A short description of assay [8]: growth suppression of yeast trafficking mutant, preliminary HTS, modulators of trafficking downstream of Golgi apparatus project, 1536-format plate, OD 615 nm (AID 637). As to conditions: yeast transport mutant growth, absorbance 615 nm, 18 h; stronger effect = higher value.
Setting [9] is: H69AR cells + 2 uM doxorubicin, measured here: viability with 2 uM doxorubicin, stronger effect = lower value.
Where [10] appears, read: H69AR cells, compound alone cytotoxicity.

Calls of active or inactive are those of the source. Cut-off read from the data, not from the text of the source, unless noted: active = inhibition above about 30%; inactive = the rest.

`O=C(NCCN1CCOCC1)c1ccc2c(c1)N(Cc1ccccc1)C(=O)CS2`: the viability in assay [1] was 89.5%; in assay [3], 89.5% (inactive); in assay [4], 97.8% (inactive); in assay [5] it was 99.4% (inactive); in assay [6] (setting [9]), 94.6%; in assay [6] (setting [10]) it was 99.4%. In addition, the Her2 level in assay [2] was 111% (inactive). Further, the differential viability (reversal) in assay [6] (H69AR cells + 2 uM doxorubicin) is 4.81% (inactive). Further, the inhibition is 0.67% (inactive) in assay [7] and -0.32% (inactive) in assay [8].
Take `COCCCNC(=O)CCc1nc2cccnc2n1Cc1ccc(OC)cc1`: the viability in assay [1] is 110%; in assay [3], 110% (inactive); in assay [4], 115% (inactive); in assay [5], 99.2% (inactive); in assay [6] (setting [9]) it was 94.3%; in assay [6] (setting [10]), 99.2%. For the same compound, the Her2 level in assay [2] was 106% (inactive). The differential viability (reversal) in assay [6] (H69AR cells + 2 uM doxorubicin) was 4.86% (inactive). Besides, the inhibition is -7.03% (inactive) in assay [7] and 1.83% (inactive) in assay [8].
Regarding `COc1ccccc1Oc1coc2c(CN3CCN(C)CC3)c(O)ccc2c1=O`, the viability is 102% in assay [1]; 102% (inactive) in assay [3]; 96.1% (inactive) in assay [4]; 99.5% (inactive) in assay [5]; 84.7% in assay [6] (setting [9]); 99.5% in assay [6] (setting [10]). In assay [2], the Her2 level is 111% (inactive). For the same compound, the differential viability (reversal) in assay [6] (H69AR cells + 2 uM doxorubicin) is 14.9% (inactive). In addition, the inhibition is -1.82% (inactive) in assay [7] and 1% (inactive) in assay [8].
On to `Cc1ccc(C)c(N(CC(=O)NCc2ccco2)C(=O)CCC(=O)Nc2ccccn2)c1`, for which the viability in assay [1] was 93%; in assay [3], 93% (inactive); in assay [4], 81.8% (inactive); in assay [5], 68.6% (inactive); in assay [6] (setting [9]), 74%; in assay [6] (setting [10]) it was 68.6%. The Her2 level in assay [2] is 92% (inactive). In assay [6] (H69AR cells + 2 uM doxorubicin), the differential viability (reversal) is -5.34% (inactive). The values for the inhibition in assay [7] and in assay [8] were -3.25% (inactive) and -1.43% (inactive), respectively.
Turning to `CCCN(CCC)CCNC(=O)C(NS(=O)(=O)c1ccc2c(c1)CCC(=O)N2)c1ccccc1` (stereo not given), the viability in assay [1] was 87.5%; in assay [3] it was 87.5% (inactive); in assay [4], 108% (inactive); in assay [5], 89.4% (inactive); in assay [6] (setting [9]) it was 89%; in assay [6] (setting [10]) it was 89.4%. The Her2 level in assay [2] is 86.5% (inactive). In assay [6] (H69AR cells + 2 uM doxorubicin), the differential viability (reversal) was 0.46% (inactive). Besides, the values for the inhibition in assay [7] and in assay [8] were 1.05% (inactive) and -1.45% (inactive), respectively.
`Cc1nc2cccc(C(=O)NC3CCCCC3)c2o1`: the viability in assay [1] is 100%; in assay [3], 100% (inactive); in assay [4], 98.6% (inactive); in assay [5] it was 93.1% (inactive); in assay [6] (setting [9]), 84.2%; in assay [6] (setting [10]), 93.1%. Besides, in assay [2], the Her2 level is 101% (inactive). The differential viability (reversal) in assay [6] (H69AR cells + 2 uM doxorubicin) was 8.96% (inactive). Further, the inhibition in assay [7] is -3.73% (inactive); in assay [8], 7.05% (inactive).
As to `COc1cc(NS(=O)(=O)c2ccc(Br)s2)cc(OC)c1`, the viability is 87% in assay [1]; 87% (inactive) in assay [3]; 89.6% (inactive) in assay [4]; 99.9% (inactive) in assay [5]; 94.3% in assay [6] (setting [9]); 99.9% in assay [6] (setting [10]). For the same compound, the Her2 level in assay [2] was 104% (inactive). In addition, the differential viability (reversal) in assay [6] (H69AR cells + 2 uM doxorubicin) was 5.59% (inactive). The inhibition in assay [7] was -6.53% (inactive); in assay [8] it was -7.7% (inactive).
`CC1CCN(S(=O)(=O)c2cn(CC(=O)N3CCN(C)CC3)c(=O)c3ccccc23)CC1`: the viability was 122% in assay [1]; 122% (inactive) in assay [3]; 104% (inactive) in assay [4]; 97.4% (inactive) in assay [5]; 97% in assay [6] (setting [9]); 97.4% in assay [6] (setting [10]). Further, in assay [2], the Her2 level is 97% (inactive). In addition, in assay [6] (H69AR cells + 2 uM doxorubicin), the differential viability (reversal) was 0.39% (inactive). Also, the inhibition in assay [7] was -1.69% (inactive); in assay [8] it was -7.46% (inactive).
In the case of `CC(NC(=O)Cc1cccs1)c1ccc2c(c1)OCO2` (stereo not given), the viability was 125% in assay [1]; 125% (inactive) in assay [3]; 108% (inactive) in assay [4]; 99.9% (inactive) in assay [5]; 86.2% in assay [6] (setting [9]); 99.9% in assay [6] (setting [10]). Moreover, the Her2 level in assay [2] was 81.5% (inactive). Besides, in assay [6] (H69AR cells + 2 uM doxorubicin), the differential viability (reversal) was 13.7% (inactive). Further, the results for the inhibition in assay [7] and in assay [8] were -4.67% (inactive) and -0.66% (inactive), respectively.
With `COC(=O)c1[nH]c2ccc(F)cc2c1NS(=O)(=O)c1ccc(OC)cc1OC`, the viability in assay [1] is 79%; in assay [3] it was 79% (inactive); in assay [4], 88.5% (inactive); in assay [5], 84.4% (inactive); in assay [6] (setting [9]) it was 99.9%; in assay [6] (setting [10]), 84.4%. Moreover, the Her2 level in assay [2] was 75% (inactive). In assay [6] (H69AR cells + 2 uM doxorubicin), the differential viability (reversal) is -15.5% (inactive). Also, the values for the inhibition in assay [7] and in assay [8] were -6.76% (inactive) and 4.92% (inactive), respectively.
As to `O=C(c1cc2cc(Cl)cc(Cl)c2oc1=O)N1CCOCC1`, the viability in assay [1] was 76%; in assay [3] it was 76% (inactive); in assay [4], 96% (inactive); in assay [5], 88.4% (inactive); in assay [6] (setting [9]) it was 87.7%; in assay [6] (setting [10]) it was 88.4%. Besides, in assay [2], the Her2 level was 82.5% (inactive). Further, the differential viability (reversal) in assay [6] (H69AR cells + 2 uM doxorubicin) was 0.725% (inactive). The inhibition is -6.35% (inactive) in assay [7] and 3.44% (inactive) in assay [8].
Consider `Cc1ccc2c(c1)CCCN2C(=O)Nc1ccc2c(c1)OCO2`, for which the viability was 95.5% in assay [1]; 95.5% (inactive) in assay [3]; 84.8% (inactive) in assay [4]; 89.5% (inactive) in assay [5]; 89.2% in assay [6] (setting [9]); 89.5% in assay [6] (setting [10]). Besides, the Her2 level in assay [2] is 79% (inactive). Moreover, the differential viability (reversal) in assay [6] (H69AR cells + 2 uM doxorubicin) was 0.28% (inactive). Further, the inhibition in assay [7] is -6.27% (inactive); in assay [8], 6.89% (inactive).
`CCOc1ccc(C(=O)N(Cc2ccc(N(C)C)cc2)C2CCS(=O)(=O)C2)cc1` (stereo not given): the viability in assay [1] was 114%; in assay [3], 114% (inactive); in assay [4] it was 101% (inactive); in assay [5], 88.1% (inactive); in assay [6] (setting [9]), 105%; in assay [6] (setting [10]), 88.1%. For the same compound, the Her2 level in assay [2] was 121% (inactive). Also, the differential viability (reversal) in assay [6] (H69AR cells + 2 uM doxorubicin) was -16.6% (inactive). For the same compound, the inhibition in assay [7] was -1.18% (inactive); in assay [8], 2.79% (inactive).
`Cc1nc(/N=C\N(C)C)sc1C(=O)Nc1ccccc1`: the viability in assay [1] is 93%; in assay [3], 93% (inactive); in assay [4] it was 100% (inactive); in assay [5], 96.2% (inactive); in assay [6] (setting [9]), 94.3%; in assay [6] (setting [10]), 96.2%. Moreover, in assay [2], the Her2 level is 82% (inactive). The differential viability (reversal) in assay [6] (H69AR cells + 2 uM doxorubicin) was 1.87% (inactive). Moreover, the inhibition is -5.81% (inactive) in assay [7] and -8% (inactive) in assay [8].
In the case of `CNS(=O)(=O)c1cccc(C(=O)OCC(=O)c2cc(C)n(-c3ccc4c(c3)OCO4)c2C)c1`, the viability in assay [1] was 85.5%; in assay [3], 85.5% (inactive); in assay [4], 65.6% (inactive); in assay [5], 88.4% (inactive); in assay [6] (setting [9]) it was 85.6%; in assay [6] (setting [10]), 88.4%. Moreover, the Her2 level in assay [2] was 92% (inactive). The differential viability (reversal) in assay [6] (H69AR cells + 2 uM doxorubicin) was 2.79% (inactive). Besides, the results for the inhibition in assay [7] and in assay [8] were -4.42% (inactive) and 2% (inactive), respectively.

For the origin of these results see PubChem BioAssay.
